# Lmaj promast – reduces viability of Leishmania major promastigotes. resazurin fluorescence viability. inhibition, % at 10 µM. 200,000 compounds, 9% hits. AID 1063; in the data active means inhibition above about 50%;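 further: promastigotes grown with compound for 44 hours at 28 °C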
# Diaphorase act – counter-screen for diaphorase-based assays: diaphorase activators and chemical reducers. AID 1229. activation factor at 20 µM. Diaphorase/resazurin coupled assay, resorufin fluorescence, 16 min; active compounds read high; 1 = vehicle wells, 0 = NADH-free wells. 190,000 compounds, 0.005% hits;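 active means diaphorase activity raised at least twofold by the compound at 20 µM; inactive means activation factor below 2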
#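 Test system: Clostridium kluyveri diaphorase, purified enzyme; input: enzyme 0.07 U/mL final; buffer or medium: 50 mM HEPES pH 7.4 with 4.542 mM MgCl2, 0.005% Tween 20; also added: 0.114 mM NADH and 0.1 mM resazurin, final amounts; schedule: 16 min enzyme reaction, ambient temperature; technique: fluorescence of resorufin, 544 nm excitation, 590 nm emission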
# Diaphorase inh – diaphorase inhibition or chemical oxidation counter-screen. inhibition, % at 20 µM. AID 1217. diaphorase resazurin-to-resorufin fluorescence, NADH, 16 min; bacterial (C. kluyveri) enzyme, not human. 190,000 compounds, 0.69% hits;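 active means primary screen inhibition at 20 µM above a set limit, cut at about 50% in these data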
#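 Test system: Clostridium kluyveri diaphorase enzyme / Quantity: diaphorase at 0.14 U/mL in enzyme working solution / Incubation: 16-min room-temperature incubation before reading / Benchmarks: NADH-free wells as positive control, DMSO-only neutral wells / Signal: resorufin fluorescence 544/590 nm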
# Cl transport mod – modulates chloride dependent transport by human KCC2; Q9H2X9; KCC2 cells, thallium flux FluoZin-2 fluorescence; B-score of Tl+ flux slope (higher = more flux/activation; lower = inhibition) at 10 µM; 190,000 compounds, 2.2% hits; AID 1456;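 active means thallium flux slope and its plate-corrected score both differing from the plate sample mean at a set confidence after two filtering rounds, in either direction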;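 further: slope of fluorescence scaled to starting intensity during 10 to 20 s after thallium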
# ROMK primary – human ROMK K+ channel modulation, primary screen | P48048 | Tet-inducible ROMK, thallium flux fluorescence; actives lie on both sides | B-score at 10 µM | 130,000 compounds, 2% hits;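 active means signal ratio slope over the read window, or its plate-corrected B-score, at least 3 SD from the plate mean, either direction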;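 further: B-score of the F/F0 ratio slope over 7 to 12 s after thallium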
# WT yeast gro inh – growth inhibition of WT yeast, mitochondrial fusion screen | mitochondrial fusion phenotypic screen, WT strain | inhibition, % at 10 µM | 190,000 compounds, 2.1% hits | AID 1362; in the data active means inhibition above about 58%; tested in S. cerevisiae
# Lmaj promast 1uM – blocks Leishmania major promastigote growth at 1 uM, repeat screen | inhibition, % at 1 µM | shares compounds with Lmaj promast | 1,100 compounds, 13% hits | AID 1258 | L. major promastigote growth, resazurin fluorescence, 48 h;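 active means inhibition above about 50% in both repeat tests, limit read from the data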
# Numbers stand for hits; i = inactive; nt = not tested or not shown. Shown are actives, neighbours in structure and some others; about 12% of the full set was active somewhere.
SMILES,Lmaj promast,Diaphorase act,Diaphorase inh,Cl transport mod,ROMK primary,WT yeast gro inh,Lmaj promast 1uM
O=C1C=C(c2ccc(Cl)cc2)OC2(CCCC2)O1,i,i,i,i,nt,i,nt
Cc1ccc(C2CC(=O)NC(SCC(=O)Nc3nccs3)=C2C#N)cc1 (centres undefined),i,i,i,i,nt,i,nt
CCOC1(/N=C(\C)NS(=O)(=O)c2ccc(Cl)cc2)C(C)=CC(=O)C=C1C,i,i,i,i,i,i,nt
Cc1cccc(-n2cnc3cc(C(=O)N4CCc5ccccc54)ccc32)c1,i,i,i,i,i,i,nt
CC(=O)Nc1ccc(N(C(=O)CNC(=O)c2ccco2)C(C(=O)NCc2ccco2)c2ccccc2F)cc1 (centres undefined),i,i,i,i,i,i,nt
Cc1cc(C)c(COCc2cc(/C=N/O)c(C)cc2C)cc1/C=N/O,88.8,i,i,i,nt,i,i
C=CCc1cc(C)ccc1OCCn1ccnc1,i,i,i,i,i,i,nt
CCOc1ccc(OCC)c(S(=O)(=O)NCc2ccccn2)c1,i,i,i,i,nt,i,nt
CC1CC2(C)Oc3ccccc3CC2C(C)C1CNCCCN(C)C (centres undefined),100,i,i,i,i,i,i
O=C(NCc1ccco1)c1cccc(NS(=O)(=O)c2cccc(F)c2)c1,57.5,i,i,i,i,i,i
CCc1ccc(NSc2ccccc2[N+](=O)[O-])cc1,99,i,i,nt,nt,80,71
CCN(CCn1cccn1)C(=O)c1cc(COc2c(F)cccc2F)on1,i,i,i,i,i,i,nt
Cn1cc(-c2nnc(-c3ccccc3)o2)c2ccccc21,i,i,i,i,nt,i,nt
Cc1nccn1CC(O)COc1ccccc1 (centres undefined),i,i,i,i,i,i,nt
COc1ccccc1Oc1ccc(-c2cnc3ccccc3n2)cc1[N+](=O)[O-],i,i,i,i,nt,i,nt
CC(OC(=O)c1ccc2c(=O)n3c(nc2c1)CCCCC3)C(N)=O (centres undefined),i,i,i,i,i,i,nt
C=CCn1c(COc2ccc(CC)cc2)nnc1SC/C(O)=C(\C#N)c1nc2ccccc2[nH]1,i,i,i,nt,nt,i,nt
COc1ccc(NC(=O)c2cccc(N3C(=O)NC4CC3(C)Oc3ccccc34)c2)cc1 (centres undefined),99.9,i,i,i,i,i,i
O=C(C1CC1)N1CCN(C(c2ccccc2)c2ccccc2)CC1,i,i,i,i,i,i,nt
Cc1cccc2c1NC(=O)/C2=C\C(=O)c1cccs1,100.4,i,i,nt,i,i,nt
CC(SCC(=O)NC12CC3CC(CC(C3)C1)C2)C(=O)O (centres undefined),55.8,i,i,i,i,i,i
O=C1NNC(=O)C2C3C=CC(C4CC34)C12 (centres undefined),i,i,i,i,i,i,nt
CC(C)C1N=C(c2ccc3c(c2)OCO3)CC(c2ccccc2O)N1 (centres undefined),99,i,i,i,i,i,i
CC(C)(CN1CCN(c2ccccc2)CC1)NS(=O)(=O)c1ccccc1,nt,nt,nt,i,nt,nt,nt
S=c1[nH]nc(-c2cc(-c3ccccc3)n[nH]2)n1/N=C/c1ccc(Cl)cc1,nt,nt,nt,i,nt,nt,nt
SMILES,Lmaj promast,Diaphorase act,Diaphorase inh,Cl transport mod,ROMK primary,WT yeast gro inh,Lmaj promast 1uM
O=C(CSc1nc(C2CC2)nc2ccccc12)Nc1ccccc1N1CCOCC1,i,i,i,nt,i,i,nt
Oc1c(Br)cc(Br)cc1/C=N/N1CCN(Cc2ccccc2)CC1,i,i,i,i,nt,i,nt
O=C(CSc1nnc2ccccn12)Nc1ccccc1C(=O)O,i,i,i,i,i,i,nt
COc1ccccc1N1CCN(CC(=O)Nc2ccc(Cl)c(C(F)(F)F)c2)CC1,i,i,i,i,nt,58,nt
CCC(C)Nc1nc2c(c(=O)n(C)c(=O)n2C)n1Cc1cccc(C)c1 (centres undefined),83.2,i,i,i,nt,i,i
Cc1ccc(S(=O)(=O)NN)c(C)c1N1CCCC1=O,nt,nt,nt,i,nt,nt,nt
CCOc1cc(CC(=O)N[C@@H](CC(C)C)c2ccccc2N2CCCCC2)ccc1C(=O)O,nt,i,i,i,nt,i,nt
CC1=Nc2cccc3cccc(c23)N1C,85,i,i,i,i,i,i
FC(F)(F)c1nnc(-c2ccccc2)nc1Sc1ccccc1,52,i,i,nt,nt,i,i
Cc1cc(C)n(-c2nc3ccccc3c(=O)n2OCC(=O)N(C)C)n1,i,i,i,i,nt,i,nt
O=C(N/N=C/c1cc([N+](=O)[O-])c(N2CCOCC2)cc1N1CCOCC1)c1cccnc1,i,i,i,i,i,i,nt
Cc1nc(SCC(O)CO)c([N+](=O)[O-])[nH]1 (centres undefined),i,i,i,i,nt,i,nt
O=C(CN1CCc2ccccc2C1)N1CCN(S(=O)(=O)c2ccccc2)CC1,90,i,i,nt,nt,i,i
CCCCCCCCn1cnc2c(N)c(C)c(C)cc21,91,i,i,nt,nt,59,i
O=C(CN(Cc1ccccc1)S(=O)(=O)c1cccc(C(F)(F)F)c1)NC1CCCCC1,i,i,i,i,nt,i,nt
O=C1NC(=NCc2ccccc2)S/C1=C\c1ccccc1,i,i,i,i,nt,i,nt
CC(C)(C)c1cc(-c2csc(Nc3ccccc3)[n+]2Cc2ccc(C(=O)O)cc2)cc(C(C)(C)C)c1O,nt,nt,nt,i,i,nt,nt
O=S(=O)(c1ccc(S(=O)(=O)N2CCCN(Cc3ccccc3)C2)cc1)N1CCCCCC1,76,i,i,i,nt,i,i
CCCCn1nnnc1SCC(=O)N1CCCC1,i,i,i,i,nt,i,nt
COc1ccc(OC)c(S(=O)(=O)Nc2ccc3c(c2)C(=O)OC3)c1,nt,nt,nt,i,i,nt,nt
CC(CCc1ccc(O)cc1)N(C)CCc1ccccc1 (centres undefined),94,i,i,nt,i,i,i
Cc1ccc(CNC(=O)c2cccc(OCc3c(C)noc3C)c2)cc1,80.2,i,i,i,nt,i,i
CCC1CCCCN1CC(O)Cn1c2ccccc2n2c(=O)cc(C)c(C#N)c12 (centres undefined),81,i,i,i,i,i,i
C/C(=N\NC(=O)c1ccc(O)cc1)c1cc2ccccc2o1,i,i,i,i,i,i,nt
Cc1cc(C)c(C#N)c(SCC(=O)c2ccccc2)n1,100.0,i,i,i,i,i,i
SMILES,Lmaj promast,Diaphorase act,Diaphorase inh,Cl transport mod,ROMK primary,WT yeast gro inh,Lmaj promast 1uM
CCC[n+]1c(C)sc2c3c(ccc21)CCCC3,99.9,i,i,nt,i,i,i
O=c1[nH][nH]cc1C=Nc1ccccc1O,97.9,i,i,nt,i,i,i
COc1ccc(Cn2nnnc2C(c2cc3ccc(OC)cc3[nH]c2=O)N2CCC(C)CC2)cc1 (centres undefined),i,i,i,nt,i,i,nt
O=C(O)c1ccccc1C(=O)Nc1n[nH]c(=S)s1,i,i,i,i,nt,i,nt
CC(=O)NCc1ccc(C(=O)CCl)s1,100.4,i,i,i,i,i,nt
COc1ccc(CN(Cc2ccc(C(=O)O)cc2)C(=S)Nc2ccc(C)cc2)cc1OC,i,i,i,i,i,i,nt
Cc1c([N+](=O)[O-])ccc(S(=O)(=O)N2CCC(C(N)=O)CC2)c1C,84,i,i,i,i,i,i
